Screening results: PubChem, Broad Institute
KDM4C inh – blocks human GASC-1 (KDM4C) demethylase activity. Q9H3R0. GST-KDM4C 2-372, H3K9me3 peptide, LANCE TR-FRET. inhibition, % at 12.5 µM. 0.15% of 96,000 active;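 active means mean replicate inhibition above about 25%, with at least 55% of replicates also reaching it, limit read from the data, passing the limit was not always enough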
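Test system – GST-tagged GASC-1 (JMJD2C) catalytic fragment, aa 2-372 · Medium – HEPES buffer, pH 7.5, plus ascorbate · Reagent – H3K9me3 peptide with Fe(II)/2OG · Compound – one test concentration per compound · Timing – 30 min reaction, 60 min detection, RT · Technique – TR-FRET with Eu antibody and ULight streptavidin, EDTA stop · Read-out basis – inhibition from TR-FRET ratio decrease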
Pf Dd2 inh – blocks growth of Plasmodium falciparum Dd2 parasites. P. falciparum Dd2 growth, SYBR Green, 72 h; active compounds read low. activity change, % at 10 µM. 2.3% of 94,000 active; in the data active means activity change below about -80%
Tcruzi prolif – T. cruzi proliferation inhibition. T. cruzi beta-gal in NIH3T3, GalScreen luminescence, 90 h. 5.9% of 77,000 active. inhibition, % at 8.34 µM;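 active means mean inhibition above about 93%, with at least 55% of replicates each passing it, limit read from the data, passing the limit was not always enough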
IDH1 R132H inh – blocks human IDH1 R132H reductase activity | O75874 | diaphorase/resazurin fluorescence, 60 min | inhibition, % at 10 µM | 0.18% of 70,000 active | AID 624101; in the data active means inhibition above about 34%;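 further: 0% = DMSO and 100% = no enzyme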
Target sequence (O75874 whole entry R132H): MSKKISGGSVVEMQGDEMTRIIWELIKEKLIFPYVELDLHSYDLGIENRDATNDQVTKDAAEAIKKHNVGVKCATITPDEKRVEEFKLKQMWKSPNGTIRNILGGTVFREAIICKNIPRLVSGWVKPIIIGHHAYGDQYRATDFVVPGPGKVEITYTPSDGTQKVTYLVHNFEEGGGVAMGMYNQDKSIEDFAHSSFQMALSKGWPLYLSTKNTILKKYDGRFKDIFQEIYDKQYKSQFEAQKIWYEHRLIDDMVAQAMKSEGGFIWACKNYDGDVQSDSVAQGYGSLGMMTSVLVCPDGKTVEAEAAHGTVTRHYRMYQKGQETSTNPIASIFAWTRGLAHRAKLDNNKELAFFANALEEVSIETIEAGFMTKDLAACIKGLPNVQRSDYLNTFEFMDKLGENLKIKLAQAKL
Active calls of the source: *; ? = inconclusive; nt = no result shown. Rows were chosen to be rich in hits. Some 5.9% of all compounds tested hit in one or more screens of this group.

SMILES | KDM4C inh | Pf Dd2 inh | Tcruzi prolif | IDH1 R132H inh
C[C@H](CO)N1C[C@H](C)[C@H](CN(C)C(=O)c2cccnc2)Oc2cc(C#CC3CC3)ccc2S1(=O)=O | 2.0 | -12.9 | 5.4 | 0.1
COc1cc(OC)c(NC(=O)CSc2nc3ccc([N+](=O)[O-])cc3s2)cc1Cl | nt | nt | nt | 0.9
CC(C)NC(=O)N(C)C[C@H]1Oc2c(NC(=O)c3nc4ccccc4s3)cccc2C(=O)N([C@H](C)CO)C[C@H]1C | 12.5 | -83.1* | -16.2 | nt
O=C(c1ccc(F)cc1)N1CC(=O)N2[C@H](C1)[C@@H](c1ccc(-c3cccnc3)cc1)[C@@H]2CO | -1.4 | -89.2* | nt | nt
Cc1ccc2ccc(C(Nc3ccccn3)c3c(F)cccc3Cl)c(O)c2n1 (stereo not given) | nt | nt | nt | 0.3
COc1ccc(NC(=O)CSc2nc3c(c(C(F)(F)F)c2C#N)CCC3)c(OC)c1 | nt | nt | nt | 0.1
O=[N+]([O-])c1cccc(NC(=S)NCCn2cc(Cl)cn2)c1 | nt | nt | nt | 0.0
COc1ccc(S(=O)(=O)N(C)C[C@@H]2Oc3c(NC(=O)Nc4cccc5ccccc45)cccc3C(=O)N([C@@H](C)CO)C[C@H]2C)cc1 | -0.6 | nt | nt | 2.3
C=C(C)[C@H]1C[C@@]2(C)C(=CC1=O)CC[C@@H](O)[C@@H]2C | nt | nt | nt | 0.1
O=C(C1CCCC1)N1CC(=O)N2[C@H](CO)[C@@H](c3ccc(C#CCc4ccccc4)cc3)[C@@H]2C1 | 0.3 | ? | nt | nt
Cc1ccc(S(=O)(=O)N(C)C[C@H]2OCCCC[C@H](C)Oc3ccc(NS(=O)(=O)c4cccs4)cc3C(=O)N([C@@H](C)CO)C[C@H]2C)cc1 | 1.2 | -85.0* | 58.3 | nt
Cc1ccc(S(=O)(=O)N(C)C[C@@H]2OCCCC[C@H](C)Oc3ccc(NC(=O)C4CCCCC4)cc3C(=O)N([C@H](C)CO)C[C@H]2C)cc1 | 0.3 | -85.6* | 82.2 | nt
C[C@H]1CN([C@@H](C)CO)C(=O)c2cccc(NC(=O)CCCCCC(=O)Nc3ccccc3N)c2O[C@@H]1CN(C)Cc1ccc(Oc2ccccc2)cc1 | -0.4 | -81.6* | nt | 0.2
O=C(NCc1ccccn1)c1cc(-c2cccnc2)nc2ccc(Br)cc12 | nt | nt | nt | 0.4
C[C@@H]1CN([C@@H](C)CO)C(=O)c2cc(NC(=O)CCC(F)(F)F)ccc2O[C@@H](C)CCCCO[C@@H]1CN(C)C(=O)Nc1cccc2ccccc12 | -1.9 | -88.6* | 44.1 | 0.2
C[C@@H]1CN([C@H](C)CO)C(=O)c2cccc(NC(=O)c3nc4ccccc4s3)c2O[C@H]1CN(C)C(=O)Nc1ccc2c(c1)OCO2 | -0.7 | -81.9* | 58.7 | nt
COc1ccccc1C#Cc1ccc([C@@H]2[C@H](C#N)N(C(=O)C3CC3)[C@H]2CO)cc1 | -1.0 | -35.1 | 87.9 | nt
COc1ccc(NC(=O)N(C)C[C@@H]2OCCCC[C@@H](C)Oc3ccc(NC(=O)Nc4ccc(C(F)(F)F)cc4)cc3C(=O)N([C@H](C)CO)C[C@H]2C)cc1 | -1.6 | 14.7 | 28.4 | 0.6
C[C@@H]1CCCCO[C@H](CN(C)Cc2ccc(Cl)c(Cl)c2)[C@@H](C)CN([C@@H](C)CO)C(=O)c2cc(NC(=O)Cc3ccccc3)ccc2O1 | -0.5 | -86.2* | 74.6 | 1.0
CCn1c(SCC(=O)c2ccc(OC)cc2)nnc1-c1ccc(Cl)cc1 | nt | nt | nt | -0.5
N[C@H]1CC[C@H](CCn2cc(C3CC3)nn2)O[C@@H]1CO | 31.4* | 8.5 | nt | nt
O=C(C1CC1)N1CC(=O)N2[C@H](CO)[C@@H](c3ccc(C#CCc4ccccc4)cc3)[C@@H]2C1 | 1.7 | -87.5* | nt | nt
C[C@@H]1CCCCO[C@H](CN(C)C(=O)Nc2ccc(C(F)(F)F)cc2)[C@H](C)CN([C@@H](C)CO)C(=O)c2cc(NS(=O)(=O)c3ccc(F)cc3)ccc2O1 | -0.2 | -45.8 | 79.1 | -0.8
COc1cccc(NC(=O)N(C)C[C@@H]2Oc3cc(C#Cc4ccncc4)ccc3S(=O)(=O)N([C@@H](C)CO)C[C@H]2C)c1 | 1.9 | -56.3 | -41.8 | 0.1
O=C(CN1CCOCC1)NCC[C@H]1CC[C@H](NC(=O)c2ccc3c(c2)OCO3)[C@H](CO)O1 | 49.7* | -9.3 | -0.1 | 61.4*
SMILES | KDM4C inh | Pf Dd2 inh | Tcruzi prolif | IDH1 R132H inh
C[C@@H]1CCCCO[C@H](CN(C)C(=O)Nc2ccc(F)cc2)[C@@H](C)CN([C@@H](C)CO)C(=O)c2cc(NS(=O)(=O)c3ccccc3)ccc2O1 | -2.5 | -75.8 | 96.6 | 0.6
C[C@H](CO)N1C[C@H](C)[C@H](CN(C)S(=O)(=O)c2ccc(F)cc2)OCc2ccccc2-c2c(n(C)c3ccccc23)C1=O | -1.0 | -87.4* | 83.9 | -2.4
CN(C)c1ccc2c(c1)[C@H]1C[C@H](CC(=O)NCc3ccccn3)O[C@H](CO)[C@H]1O2 | 34.0* | -14.2 | -0.3 | -3.5
C[C@@H]1CN([C@H](C)CO)C(=O)c2cccc(NC(=O)c3ccc(-c4nccs4)cc3)c2O[C@H]1CN(C)Cc1ccc(C(F)(F)F)cc1 | 0.4 | -91.4* | 96.1 | 0.9
C[C@@H]1CN([C@@H](C)CO)C(=O)c2ccccc2-c2ccccc2CO[C@@H]1CN(C)C(=O)Nc1ccccc1 | -0.1 | 9.7 | 38.5 | nt
COc1ccc(NC(=O)N(C)C[C@H]2OCc3cnnn3CCCC(=O)N([C@H](C)CO)C[C@H]2C)c(OC)c1 | 8.7 | 0.8 | -7.0 | 53.9*
O=C(NC[C@@H]1CC[C@H]2[C@H](CN2Cc2cc(-c3ccccc3)on2)O1)c1ccc2c(c1)OCO2 | nt | -89.8* | nt | nt
O=C(NCC[C@@H]1CC[C@H](NS(=O)(=O)c2cccc(F)c2)[C@H](CO)O1)C1CCCC1 | 35.7* | -16.7 | nt | 48.3*
Cc1ccnc(SCC(=O)Nc2ccc(Br)cc2F)n1 | nt | nt | nt | -0.2
COc1cccc(NC(=O)N[C@@H]2C=C[C@@H](CC(=O)N3CCCCC3)O[C@@H]2CO)c1 | 34.0* | -0.8 | nt | nt
CN(Cc1ccccc1)C(=O)C(Cc1ccc2ccccc2c1)NC(=O)C1CCCN1C(=O)Nc1ccccc1[N+](=O)[O-] (stereo not given) | nt | nt | nt | -0.1
O=C(CCN1C(=O)c2ccc([N+](=O)[O-])cc2C1=O)Nc1cccc(I)c1 | nt | nt | nt | 0.3
C[C@@H]1CN([C@@H](C)CO)C(=O)c2cc(NS(=O)(=O)c3ccc(Cl)cc3)ccc2O[C@@H](C)CCCCO[C@H]1CN(C)C(=O)CCC(F)(F)F | 1.1 | -4.6 | 42.5 | nt
COc1cccc(C#Cc2ccc3c(c2)O[C@@H](CN(C)C(=O)c2ccccn2)[C@H](C)CN([C@@H](C)CO)S3(=O)=O)c1 | -2.6 | -83.6* | ? | 0.1
C[C@@H]1CN([C@@H](C)CO)C(=O)c2cccc(NC(=O)Nc3ccc(F)cc3)c2O[C@@H]1CN(C)Cc1ccc(C(=O)Nc2ccccc2N)cc1 | -0.6 | -92.2* | nt | 0.8
COc1ccccc1CN1C[C@@H](C)[C@H](OC)CN(C)C(=O)c2ccc(NC(=O)Nc3ccccc3OC)cc2OC[C@H]1C | 1.1 | -90.2* | 27.7 | 0.6
C[C@@H]1CCCCO[C@H](CN(C)C(=O)C2CCCCC2)[C@@H](C)CN([C@@H](C)CO)C(=O)c2cc(NC(=O)Cc3ccccc3)ccc2O1 | -1.5 | -84.9* | 42.0 | nt
COc1ccc2c3c(n(C)c2c1)[C@@H](CO)N(CC1CCCC1)CC31CCN(C(=O)CN(C)C)CC1 | 1.5 | -85.0* | nt | nt
C[C@H]1CCCCO[C@@H](CN(C)C(=O)C2CCCCC2)[C@@H](C)CN([C@@H](C)CO)C(=O)c2cc(NC(=O)NC3CCCCC3)ccc2O1 | -0.1 | -82.3* | 88.7 | nt
